Experimental data reported in publication PMC7744370 (European journal of medicinal chemistry, 2020).
Each block holds one molecule with its values, some of them ahead of it.

Assays:
[1] = biological target: dopamine transporter (Homo sapiens, UniProt Q01959); test: NIMH PDSP binding assay at dopamine transporter
[2] = tested on: dopamine receptors (subtypes D1-D5); test: Primary binding assay at dopamine receptors; details: 10 μM
In short: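 Primary binding screen across a CNS GPCR panel, run through the NIMH screening programme at UNC Chapel Hill. Test compound at 10 μM; read-out is % inhibition as mean ± SEM of four independent experiments. Ki was not evaluated for receptors with under 50% activity.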

[3] = In vivo BBB permeability, plasma and brain distribution by LC-MS/MS; design: species or system C57 mice
In short: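 Male and female C57 mice, 8 weeks old and about 20 g, received a single i.p. 10 mg/kg dose of test compound in 2.5% ethanol, 2.5% DMSO, 5% Tween 80, 25% PEG 400 and 65% PBS. Blood was drawn under anaesthesia at 0, 0.5, 1, 6, 24 and 48 h. Brains were taken after cardiac perfusion and homogenised in PBS (1:3 w/v). Samples were acetonitrile-precipitated with internal standard and quantified by positive-ESI MRM LC-MS/MS against blank-matrix calibration curves. Results are mean ± SEM of 2–4 experiments.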

[4] = tested on: serotonin receptors; test: Primary binding assay at serotonin receptors; details: 10 μM
In short: (§1)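 […] primary binding screen across a panel of brain-expressed CNS receptors, including GPCRs, with test compound at 10 μM. The read-out is % inhibition of binding at each receptor, reported as mean ± SEM of four independent experiments. Receptors are grouped by >50% and >90% inhibition.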

[5] = Liver microsomal stability; type: in vitro ADME; details: rat liver microsomes, up to 60 minutes, compared with PFL
In short: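 Pooled male Sprague-Dawley rat liver microsomes were diluted to a 6.2% mixture in warm potassium-phosphate buffer. Test compound, diluted to 5 μM from a DMSO stock, was mixed with NADPH regenerating solution and prewarmed to 37 °C. Microsomes were then added and incubated 1 h at 37 °C with shaking. Aliquots at 0, 5, 15, 30 and 60 min were quenched in ice-cold acetonitrile, centrifuged at 4 °C and analysed by LC-MS/MS. Percent remaining was calculated from peak-area ratios versus T=0. Results are mean ± SEM, three experiments in triplicate.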

[6] = tested on: caspase-3; test: Caspase-3 cleavage; type: cell-based, human; details: MDA-MB-231
In short: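 MDA-MB-231 cells, grown in DMEM with 10% heat-inactivated FBS at 37 °C and 5% CO2, were exposed to test compound for 48 h and lysed on ice in RIPA buffer with protease/phosphatase inhibitors. Equal protein was run on SDS-PAGE and blotted to PVDF. Blots were probed for cleaved caspase-3 and total caspase-3 (1:1000), with β-tubulin (1:2000) as loading control. Detection used goat anti-rabbit HRP secondary and chemiluminescence; bands were quantified by densitometry.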

[7] = tested on: FGFR1; test: pFGFR1 immunoblot in MDA-MB-231 cells with and without bFGF; type: cell-based, human; details: 3 μM and 6 μM, in the presence of bFGF, 48 hours
In short: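 Phospho-FGFR1 (1:1000) western blot used MDA-MB-231 lysates after 48 h exposure to test compound, with or without the natural ligand bFGF. Lysis was on ice in RIPA buffer with protease/phosphatase inhibitors, followed by SDS-PAGE of equal protein and transfer to PVDF. β-tubulin (1:2000) served as loading control. Detection used HRP anti-rabbit secondary and chemiluminescence, then band densitometry; n = 3.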

[8] = tested on: MDA-MB-231 cells; test: Induction of apoptosis in MDA-MB-231 cells; type: cell-based, human; details: 1 μM, 48 hours
[9] = tested on: MDA-MB-231 cells; test: Cell cycle analysis in MDA-MB-231 cells; type: cell-based, human
[10] = tested on: GPCRs expressed in the brain; test: Primary binding assay at selected CNS receptors; details: 10 μM
In short: as §1

[11] = tested on: MDA-MB-231 triple-negative breast cancer cells; test: MTT cytotoxicity assay on MDA-MB-231 cells; type: cell-based, human
In short: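 MDA-MB-231 cells were kept in DMEM with 10% heat-inactivated FBS and antibiotic-antimycotic at 37 °C, 5% CO2, and tested for mycoplasma. Cells were seeded at 8000/well, grown 24 h, then screened at 20 μM. Dose series of 0–25 μM were given in 2% FBS DMEM with 0.1% final DMSO for 48 h. MTT (0.5 mg/mL) was added for 2 h at 37 °C, formazan dissolved in DMSO and read at 570 nm. IC50 was fitted from three independent experiments.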

dopamine transporter, sequence (Q01959 whole entry): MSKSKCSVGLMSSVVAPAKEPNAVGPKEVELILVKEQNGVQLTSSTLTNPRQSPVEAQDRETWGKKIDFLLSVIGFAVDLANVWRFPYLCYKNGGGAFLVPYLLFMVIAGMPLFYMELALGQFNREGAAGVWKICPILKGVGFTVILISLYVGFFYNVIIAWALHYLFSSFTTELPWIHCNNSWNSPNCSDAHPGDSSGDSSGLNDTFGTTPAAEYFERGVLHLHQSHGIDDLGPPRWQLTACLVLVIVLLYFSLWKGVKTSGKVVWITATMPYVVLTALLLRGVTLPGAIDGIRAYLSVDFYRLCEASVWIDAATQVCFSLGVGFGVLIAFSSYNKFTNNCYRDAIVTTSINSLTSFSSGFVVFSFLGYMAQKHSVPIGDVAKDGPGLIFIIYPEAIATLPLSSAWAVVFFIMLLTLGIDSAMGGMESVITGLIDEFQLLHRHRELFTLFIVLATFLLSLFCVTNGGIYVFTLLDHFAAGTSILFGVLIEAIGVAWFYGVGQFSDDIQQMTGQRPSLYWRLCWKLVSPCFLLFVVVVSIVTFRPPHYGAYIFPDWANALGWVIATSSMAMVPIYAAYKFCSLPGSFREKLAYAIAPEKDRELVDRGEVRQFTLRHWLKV

Structure (SMILES): CN(CCCCC(c1ccc(F)cc1)c1ccc(F)cc1)C(=O)N(C)c1ccc(Cl)c(C(F)(F)F)c1 [compound 15, 1-(5,5-bis(4-fluorophenyl)pentyl)-3-(4-chloro-3-(trifluoromethyl)phenyl)-1,3-dimethylurea]
DAT inhibitory activity (in words) [1]: inactive as a DAT inhibitor

Structure (SMILES): O=C(NCCCCC(c1ccc(F)cc1)c1ccc(F)cc1)Nc1ccc([N+](=O)[O-])c(C(F)(F)F)c1 [4q, 1-(5,5-bis(4-fluorophenyl)pentyl)-3-(4-nitro-3-(trifluoromethyl)phenyl)urea]
metabolic stability in liver microsomes [5]: preferred metabolic stability over PFL
caspase-3 cleavage and activation [6]: capable of caspase-3 cleavage and activation
phosphorylation of FGFR1 [7]: completely abrogated phosphorylation of FGFR1
induction of apoptosis [8]: significant induction of apoptosis
effect on cell cycle [9]: did not affect the cell cycle

Structure (SMILES): O=C(Nc1ccc(Cl)c(C(F)(F)F)c1)N1CCC(CC(c2ccc(F)cc2)c2ccc(F)cc2)CC1 [19b, 4-(2,2-bis(4-fluorophenyl)ethyl)-N-(4-chloro-3-(trifluoromethyl)phenyl) piperidine-1 carboxamide]
DAT inhibitory activity (in words) [1]: abolished DAT activity

Structure (SMILES): OC1(c2ccc(Cl)c(C(F)(F)F)c2)CCN(CCCC(c2ccc(F)cc2)c2ccc(F)cc2)CC1 [PFL, penfluridol]
number of receptors (GPCRs) inhibited at the level above 50% [10]: 28

Structure (SMILES): O=C(NCCCCC(c1ccc([N+](=O)[O-])cc1)c1ccc([N+](=O)[O-])cc1)Nc1ccc(Cl)c(C(F)(F)F)c1 [8g, 1-(5,5-bis(4-nitrophenyl)pentyl)-3-(4-chloro-3-(trifluoromethyl)phenyl)urea]
optimization of cytotoxicity relative to hit molecule 4a [11]: 6 fold

More lines, main results first:

interaction with dopamine receptors (subtypes D1-D5) [2]: no significant interaction
Tmax ([3]; both, C57, mouse, in vivo, ip, 10 mg/kg): 1 h
ability to cross the BBB in vivo ([3]; mice, 10 mg/kg i.p.): retained activity to cross the BBB
peak concentration ([3]; mice, 10 mg/kg single i.p., plasma and brain (Fig. 3)): approximately 1000 nM
Structure (SMILES): O=C(NCCCCC(c1ccc(F)cc1)c1ccc(F)cc1)Nc1ccc(Cl)cc1 [4a, 1-(5,5-bis(4-fluorophenyl)pentyl)-3-(4-chlorophenyl)urea]
activity at serotonin receptors [4]: no activity at serotonin receptors, except for 5HT-2C

metabolic stability in liver microsomes [5]: preferred metabolic stability over PFL
Structure (SMILES): O=C(NCCCCC(c1ccc(F)cc1)c1ccc(F)cc1)Nc1ccc(Cl)c(C(F)(F)F)c1 [4l, 1-(5,5-bis(4-fluorophenyl)pentyl)-3-(4-chloro-3-(trifluoromethyl)phenyl)urea]

decrease in affinity to DAT compared to 4l [1]: 100 fold
Structure (SMILES): CC(=O)Nc1cc(NC(=O)NCCCCC(c2ccc(F)cc2)c2ccc(F)cc2)ccc1Cl [4o, N-(5-(3-(5,5-bis(4-fluorophenyl)pentyl)ureido)-2-chlorophenyl)acetamide]
